Reference: PMC4091728 (Chembiochem : a European journal of chemical biology, 2014)

Experiments:
TcCYP51 = TcCYP51 (Trypanosoma cruzi, UniProt Q7Z1V1); assay: Binding affinity by UV-vis spectroscopy
Procedure, shortened: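 Recombinant TcCYP51 at 1 μM in 100 mM potassium phosphate, pH 7.5, with 10% glycerol, at 23°C, in a 1-cm quartz cuvette. Titrated stepwise with test compound from a 100 μM DMSO stock, with equal solvent added to the reference cuvette. The absorbance shift between 425 and 390 nm was fitted to the quadratic tight-binding equation to give KD.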

[1] = tested on: Trypanosoma cruzi (CA-I/72 trypomastigotes) in mouse C2C12 myoblasts; assay: EC50 in cell-based assay using T. cruzi-infected mouse C2C12 myoblasts; settings: highest concentration 10 μM

Chain of TcCYP51 (Q7Z1V1 whole entry): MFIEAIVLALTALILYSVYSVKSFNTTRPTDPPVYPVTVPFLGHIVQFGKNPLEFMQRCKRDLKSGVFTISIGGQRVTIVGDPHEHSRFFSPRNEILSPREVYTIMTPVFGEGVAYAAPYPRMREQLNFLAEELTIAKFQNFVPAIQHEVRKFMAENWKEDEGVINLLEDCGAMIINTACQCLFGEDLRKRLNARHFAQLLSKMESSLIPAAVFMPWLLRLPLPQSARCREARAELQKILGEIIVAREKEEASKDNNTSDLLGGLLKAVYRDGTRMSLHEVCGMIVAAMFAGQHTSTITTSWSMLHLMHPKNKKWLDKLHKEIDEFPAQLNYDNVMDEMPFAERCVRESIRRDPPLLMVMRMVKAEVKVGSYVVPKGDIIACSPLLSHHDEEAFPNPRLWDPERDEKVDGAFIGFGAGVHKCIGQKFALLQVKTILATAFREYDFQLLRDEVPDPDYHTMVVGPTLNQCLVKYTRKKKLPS

Structure (SMILES)	Kd (TcCYP51)	anti-T. cruzi potency in cell culture, in words [1]
O=C(N[C@H](Cc1c[nH]c2ccccc12)C(=O)Nc1ccncc1)c1ccc(N2CCN(S(=O)(=O)c3cccnc3)CC2)cc1F [compound 5, (R)-N-(3-(1H-Indol-3-yl)-1-oxo-1-(pyridin-4-ylamino)propan-2-yl)-2-fluoro-4-(4-(pyridin-3-ylsulfonyl)piperazin-1-yl)benzamide]	15 ± 6 nM	inhibited T. cruzi at the low micromolar concentrations
O=C(N[C@H](Cc1c[nH]c2ccccc12)C(=O)Nc1ccncc1)c1ccc(N2CCN(S(=O)(=O)C3CC3)CC2)cc1F [compound 10, (R)-N-(3-(1H-Indol-3-yl)-1-oxo-1-(pyridin-4-ylamino)propan-2-yl)-4-(4-(cyclopropylsulfonyl)piperazin-1-yl)-2-fluorobenzamide]	25 ± 6 nM	failed to elicit T. cruzi inhibition in cell culture at ≤10 μM
O=C(N[C@H](Cc1c[nH]c2ccccc12)C(=O)Nc1ccncc1)c1ccc(N2CCN(S(=O)(=O)c3ccsc3C(=O)O)CC2)cc1F [compound 9, (R)-3-((4-(4-((3-(1H-Indol-3-yl)-1-oxo-1-(pyridin-4-ylamino)propan-2-yl)carbamoyl)-3-fluorophenyl)piperazin-1-yl)sulfonyl)thiophene-2-carboxylic acid]	≤ 10 nM	failed to elicit T. cruzi inhibition in cell culture at ≤10 μM
O=C(O)c1ccc(S(=O)(=O)N2CCN(c3ccc(C(=O)N[C@H](Cc4c[nH]c5ccccc45)C(=O)Nc4ccncc4)c(F)c3)CC2)cc1 [compound 8, (R)-4-((4-(4-((3-(1H-Indol-3-yl)-1-oxo-1-(pyridin-4-ylamino)propan-2-yl)carbamoyl)-3-fluorophenyl)piperazin-1-yl)sulfonyl)benzoic acid]	20 ± 7 nM	failed to elicit T. cruzi inhibition in cell culture at ≤10 μM

Now from value to compound, other results behind:

Kd (TcCYP51)	Structure (SMILES)	anti-T. cruzi potency in cell culture, in words [1]
47 ± 19 nM	N#Cc1ccc(S(=O)(=O)N2CCN(c3ccc(C(=O)N[C@H](Cc4c[nH]c5ccccc45)C(=O)Nc4ccncc4)c(F)c3)CC2)cc1 [compound 4, (R)-N-(3-(1H-Indol-3-yl)-1-oxo-1-(pyridin-4-ylamino)propan-2-yl)-4-(4-((4-cyanophenyl)sulfonyl)piperazin-1-yl)-2-fluorobenzamide]	
≤ 10 nM	O=C(N[C@H](Cc1c[nH]c2ccccc12)C(=O)Nc1ccncc1)c1ccc(N2CCN(S(=O)(=O)c3ccc(C(F)(F)F)cc3)CC2)cc1F [compound 6, (R)-N-(3-(1H-Indol-3-yl)-1-oxo-1-(pyridin-4-ylamino)propan-2-yl)-2-fluoro-4-(4-((4-(trifluoromethyl)phenyl)sulfonyl)piperazin-1-yl)benzamide]	inhibited T. cruzi at the low micromolar concentrations
≤ 10 nM	O=C(N[C@H](Cc1c[nH]c2ccccc12)C(=O)Nc1ccncc1)c1ccc(N2CCN(S(=O)(=O)c3cccs3)CC2)cc1F [compound 3, (R)-N-(3-(1H-Indol-3-yl)-1-oxo-1-(pyridin-4-ylamino)propan-2-yl)-2-fluoro-4-(4-(thiophen-2-ylsulfonyl)piperazin-1-yl)benzamide]	sub-nanomolar
19 ± 4 nM	CS(=O)(=O)N1CCN(c2ccc(C(=O)N[C@H](Cc3c[nH]c4ccccc34)C(=O)Nc3ccncc3)c(F)c2)CC1 [compound 11, (R)-N-(3-(1H-Indol-3-yl)-1-oxo-1-(pyridin-4-ylamino)propan-2-yl)-2-fluoro-4-(4-(methylsulfonyl)piperazin-1-yl)benzamide]	failed to elicit T. cruzi inhibition in cell culture at ≤10 μM
20 ± 7 nM	COC(=O)c1sccc1S(=O)(=O)N1CCN(c2ccc(C(=O)N[C@H](Cc3c[nH]c4ccccc34)C(=O)Nc3ccncc3)c(F)c2)CC1 [compound 7, (R)-methyl 3-((4-(4-((3-(1H-Indol-3-yl)-1-oxo-1-(pyridin-4-ylamino)propan-2-yl)carbamoyl)-3-fluorophenyl)piperazin-1-yl)sulfonyl)thiophene-2-carboxylate]	inhibited T. cruzi at the low micromolar concentrations
